# Published values pooled from the literature.
# Effect on: cell growth or viability
SMILES,cell line,method,concentration,time,quantity,result
Cc1ccc(/C=C2/SC(=Nc3ccccc3)NC2=O)c(C)c1,HEK293,,,,IC50,> 10 µM
c1cc2cc(CNCC3(N4CCCC4)COC3)ccc2[nH]1,GBM6,,30 µM,48 h,viability,101%
C=CC(=O)Nc1cc(Nc2nc(Nc3cnn(C)c3)c3sccc3n2)c(OC)cc1N(C)CCN(C)C,NCI-H1975,MTT,,,IC50,4.54 µM
COc1c(OCCCN2CCOCC2)ccc2c1N=C(NC(=O)c1cnc(N)nc1)N1CCN=C21,KPL4,,,,EC50,3.7 nM
COc1ccc(-c2ccc(-c3ccc(C(=N)N)nc3)s2)cc1,SK-MEL-28,SRB,,,GI50,1750 nM
CCN(c1cc(-c2ccc(CN3CCOCC3)cc2)cc(C(=O)NCc2c(C)cc(C)[nH]c2=O)c1C)C1CCOCC1,KARPAS-422,,,8 days,GI50,250 nM
C=CC(=O)Nc1cccc(Oc2nc(Nc3ccc(N4CCN(C)CC4)cc3)nc3ccsc23)c1,NCI-H1975,MTT,,,IC50,0.458 µM
COc1ccc(-c2ccc(-c3ccc(C(=N)N)nc3)s2)cc1Cl,NCI-H322M,SRB,,,GI50,1670 nM
CCC(=O)Nc1cc(Nc2nc(N3CCc4sccc4C3)c3cccnc3n2)c(OC)cc1N1CCN(CC)CC1,NCI-H1975,MTT,,,IC50,0.198 µM
CCCCc1n(Cc2ccc3ccccc3n2)cc[n+]1Cc1ccc2ccccc2n1,NCI-H322M,SRB,,,TGI,16.3 µM
CN1CCCC(CN2CCN(Cc3ccc(-c4cccc(-c5nc6ccccc6[nH]5)c4)cc3)CC2)C1 (stereo not drawn),HEK293,,,,IC50,> 10 µM
FC1CCN(C2(CNCc3ccc(-c4ccccc4Cl)o3)COC2)C1 (stereo not drawn),T98G,,30 µM,48 h,viability,53.1%
COc1ccc(CCc2ccc(-c3c(C)[nH]c(C)c(Cl)c3=O)cc2)cc1,HEK293,,,,IC50,> 10 µM
Fc1ccc2[nH]cc(CNCC3(N4CCC(F)C4)COC3)c2c1 (stereo not drawn),GBM6,,30 µM,48 h,viability,77.6%
CCCCCCCc1ccc(-c2c(C)[nH]c(C)c(Cl)c2=O)cn1,HEK293,,,,IC50,> 10 µM
FC1CCN(C2(CNCc3ccc(-c4ccccc4)o3)COC2)C1 (stereo not drawn),T98G,,30 µM,48 h,viability,96.4%
c1ccc(-c2n(Cc3ccc4ccccc4c3)cc[n+]2Cc2ccc3ccccc3c2)cc1,NCI-H322M,SRB,,,TGI,2.82 µM
Cc1cc2nc(-c3ccc(C(=O)NC4CCN(Cc5ccccc5)CC4)s3)[nH]c2cc1C,HEK293,,,,IC50,> 10 µM
Cn1cc(-c2cc(N3CCCCS3(=O)=O)ccc2Oc2ccc(F)cc2F)c2c(F)c[nH]c2c1=O,Rec1,CCK-8,,72 h,GI50,15 nM
Cc1cc(=O)c(-c2ccc(Oc3cccc(OC(F)(F)F)c3)cc2)c(C)[nH]1,HEK293,,,,IC50,> 10 µM
Fc1ccc2c(CNCC3(N4CCC(F)C4)COC3)c[nH]c2c1 (stereo not drawn),GBM6,,30 µM,48 h,viability,85.6%
